The source made the active and inactive calls. No cut-off for these calls is given here.
How the values were obtained:
[1] = Selectivity index, ratio of CC50 for human HOS cells to EC50 for HIV-1 harboring wild type integrase infected in human HOS cells; assay type: toxicity, cell-based; conditions: read-out: Ratio CC50/EC50
Procedure, shortened: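 HOS cells were exposed to compound and viability was read as ATP level by luciferase reporter. SI is CC50 divided by WT-vector EC50.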

[2] = test system: Human immunodeficiency virus 1; experiment: Antiviral activity against INSTI-resistant HIV-1 harboring integrase G118R mutant infected in human HOS cells pretreated with compound for 3 hrs by single-round HIV-1 infectivity assay; assay type: functional, organism-based; conditions: Human immunodeficiency virus 1, HOS
Procedure, shortened: (§1)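 VSV-g-pseudotyped single-round HIV-1 luciferase vector (WT or mutant IN) made in 293T cells by calcium phosphate transfection, supernatant harvested at 48 h. HOS cells were seeded the day before, then pretreated with compound, 11 serial dilutions from 10 μM to 0.0005 μM, at 37 °C for 3 h. Virus was added and cells kept 48 h at 37 °C. Luciferase was read and normalised to infectivity without compound.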

[3] = test system: Human immunodeficiency virus 1; experiment: Ratio of EC50 for raltegravir-resistant HIV-1 harboring integrase Y143R mutant infected in human HOS cells to EC50 for HIV-1 harboring integrase wild type integrase infected in human HOS cells; assay type: functional
[4] = biological target: T1, Human immunodeficiency virus type 1 integrase (Human immunodeficiency virus 1, UniProt Q7ZJM1); experiment: Inhibition of strand transfer activity of HIV-1 integrase using [gamma-32P]-labeled DNA as substrate
T1 sequence (Q7ZJM1 whole entry): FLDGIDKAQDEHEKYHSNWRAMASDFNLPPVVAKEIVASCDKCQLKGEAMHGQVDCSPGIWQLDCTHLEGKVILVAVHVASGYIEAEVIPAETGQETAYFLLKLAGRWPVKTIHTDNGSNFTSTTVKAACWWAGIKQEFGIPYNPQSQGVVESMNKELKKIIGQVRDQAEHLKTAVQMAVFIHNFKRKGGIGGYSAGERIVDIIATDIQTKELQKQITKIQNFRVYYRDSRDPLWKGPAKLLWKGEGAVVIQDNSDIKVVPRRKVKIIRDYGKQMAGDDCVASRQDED
Procedure, shortened: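 Gel-based assay with radiolabelled oligonucleotide substrate and Mg2+ cofactor, measuring strand transfer by recombinant HIV-1 integrase. IC50 determined.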

[5] = test system: HOS; experiment: Cytotoxicity against human HOS cells assessed as ATP level by luciferase reporter assay; assay type: cell-based
Procedure, shortened: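 HOS cells were exposed to compound and viability was read as ATP level by luciferase reporter. […] SI is CC50 divided by WT-vector EC50.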

[6] = test system: Human immunodeficiency virus 1; experiment: Ratio of EC50 for raltegravir-resistant HIV-1 harboring integrase G140S/Q148H double mutant infected in human HOS cells to EC50 for HIV-1 harboring integrase wild type integrase infected in human HOS cells; assay type: functional
[7] = biological target: Human immunodeficiency virus type 1 reverse transcriptase (Human immunodeficiency virus 1) (UniProt Q72547); experiment: Inhibition of HIV-1 reverse transcriptase RNase H activity-mediated -8 cleavage assessed as retention of -17 cleavage after 10 to 15 mins by agarose gel electrophoresis
[8] = test system: Human immunodeficiency virus 1; experiment: Antiviral activity against HIV-1 harboring wild type integrase infected in human HOS cells pretreated with compound for 3 hrs by single-round HIV-1 infectivity assay in presence of 5% fetal bovine serum; assay type: functional, organism-based; conditions: Human immunodeficiency virus 1, HOS; procedure, shortened: as §1
[9] = test system: Human immunodeficiency virus 1; experiment: Ratio of EC50 for INSTI-resistant HIV-1 harboring integrase R263K mutant infected in human HOS cells to EC50 for HIV-1 harboring integrase wild type integrase infected in human HOS cells; assay type: functional
[10] = test system: Human immunodeficiency virus 1; experiment: Antiviral activity against raltegravir-resistant HIV-1 harboring integrase N155H mutant infected in human HOS cells pretreated with compound for 3 hrs by single-round HIV-1 infectivity assay; assay type: functional, organism-based; conditions: Human immunodeficiency virus 1, HOS
[11] = test system: Human immunodeficiency virus 1; experiment: Antiviral activity against raltegravir-resistant HIV-1 harboring integrase G140S/Q148H double mutant infected in human HOS cells pretreated with compound for 3 hrs by single-round HIV-1 infectivity assay; assay type: functional, organism-based; conditions: Human immunodeficiency virus 1, HOS
[12] = test system: Human immunodeficiency virus 1; experiment: Antiviral activity against HIV-1 harboring wild type integrase infected in human HOS cells pretreated with compound for 3 hrs by single-round HIV-1 infectivity assay in presence of 10% fetal bovine serum; assay type: functional, organism-based; conditions: Human immunodeficiency virus 1, HOS; procedure, shortened: as §1
[13] = biological target: Human immunodeficiency virus type 1 reverse transcriptase (Human immunodeficiency virus 1) (UniProt Q72547); experiment: Inhibition of HIV-1 DNA-dependent DNA polymerase activity of reverse transcriptase after 60 mins by agarose gel electrophoresis
[14] = test system: Human immunodeficiency virus 1; experiment: Antiviral activity against HIV-1 harboring wild type integrase infected in human HOS cells pretreated with compound for 3 hrs by single-round HIV-1 infectivity assay; assay type: functional, organism-based; conditions: Human immunodeficiency virus 1, HOS
[15] = test system: Human immunodeficiency virus 1; experiment: Antiviral activity against INSTI-resistant HIV-1 harboring integrase R263K mutant infected in human HOS cells pretreated with compound for 3 hrs by single-round HIV-1 infectivity assay; assay type: functional, organism-based; conditions: Human immunodeficiency virus 1, HOS; procedure, shortened: as §1
[16] = test system: Human immunodeficiency virus 1; experiment: Antiviral activity against HIV-1 harboring wild type integrase infected in human HOS cells pretreated with compound for 3 hrs by single-round HIV-1 infectivity assay in presence of 15% fetal bovine serum; assay type: functional, organism-based; conditions: Human immunodeficiency virus 1, HOS; procedure, shortened: as §1
[17] = test system: Human immunodeficiency virus 1; experiment: Ratio of EC50 for raltegravir-resistant HIV-1 harboring integrase N155H mutant infected in human HOS cells to EC50 for HIV-1 harboring integrase wild type integrase infected in human HOS cells; assay type: functional
[18] = biological target: T1, Human immunodeficiency virus type 1 integrase
[19] = test system: Human immunodeficiency virus 1; experiment: Antiviral activity against raltegravir-resistant HIV-1 harboring integrase Y143R mutant infected in human HOS cells pretreated with compound for 3 hrs by single-round HIV-1 infectivity assay; assay type: functional, organism-based; conditions: Human immunodeficiency virus 1, HOS
[20] = biological target: Human immunodeficiency virus type 1 reverse transcriptase (Human immunodeficiency virus 1) (UniProt Q72547); experiment: Inhibition of HIV-1 RNase H activity of reverse transcriptase assessed as full length RNA level at 10 uM by agarose gel electrophoresis
[21] = test system: Human immunodeficiency virus 1; experiment: Ratio of EC50 for INSTI-resistant HIV-1 harboring integrase G118R mutant infected in human HOS cells to EC50 for HIV-1 harboring integrase wild type integrase infected in human HOS cells; assay type: functional
[22] = Retention time of the compound by HPLC analysis; assay type: physicochemical
Procedure, shortened: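 Preparative HPLC run as a linear gradient of solvent B over 30 min, starting at 30% B and ending at 70% or 80% B depending on the compound. Retention time was taken at elution.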

For `COC(=O)CNc1c(C(=O)NCc2ccc(F)cc2F)c(=O)n(O)c2ncccc12`, the selectivity ratio [1] was > 65800, the EC50 [2] was 41 nM and the “Ratio EC50” value [3] was 1. For the same compound, the IC50 [4] was 21 nM, the CC50 [5] was > 250000 nM and the “Ratio EC50” value [6] was 9. The inhibition [7] was “Active”, the EC50 [8] was 3.8 nM and the “Ratio EC50” value [9] was 7. The EC50 [10] was 19 nM, the EC50 [11] was 36 nM and the EC50 [12] was 3 nM. For the same compound, the inhibition [13] was “Active”, the EC50 [14] was 3.8 nM and the EC50 [15] was 26 nM. The EC50 [16] was 3 nM, the “Ratio EC50” value [17] was 5 and the IC50 [18] was 710 nM. The EC50 [19] was 4.6 nM, the inhibition [20] was “inactive” and the “Ratio EC50” value [21] was 11. For the same compound, the Retention_time [22] was 28.4 min.

From ChEMBL document CHEMBL3286128 (J Med Chem, 2014)
